From ChEMBL document CHEMBL1914339, “Design, synthesis and biological evaluation of pyridine acyl sulfonamide derivatives as novel COX-2 inhibitors” (Bioorg Med Chem, 2011)
The source made the active and inactive calls. The calls are words filed in the database; no cut-off is given here.

What was measured:
[1] = tested on: MCF7; experiment: Antiproliferative activity against human MCF7 cells after 48 hrs by MTT colorimetric assay; type: functional, cell-based; conditions: MCF7, 48 h
Procedure, shortened: (§1)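 Cells seeded at 2 × 10⁴ cells/ml and grown 24 h, then exposed in exponential growth to final compound concentrations of 0.1 to 100 for 48 h. Survival read by MTT (0.5 mg/mL in DMEM, 4 h) with absorbance at 570 nm. Three replicate wells per concentration; each assay run at least three times.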

[2] = tested on: RAW264.7; experiment: Antiinflammatory activity in mouse RAW264.7 cells assessed as inhibition of LPS-induced PGE2 production; type: functional, cell-based
[3] = tested on: B16-F10; experiment: Antiproliferative activity against mouse B16F10 cells after 48 hrs by MTT colorimetric assay; type: functional, cell-based; conditions: B16-F10, 48 h; procedure, shortened: as §1
[4] = tested on: HepG2; experiment: Antiproliferative activity against human HepG2 cells after 48 hrs by MTT colorimetric assay; type: functional, cell-based; conditions: HepG2, 48 h; procedure, shortened: as §1
[5] = biological target: Prostaglandin G/H synthase 1 (Mus musculus) (UniProt P22437)
[6] = biological target: Prostaglandin G/H synthase 2 (Mus musculus) (UniProt Q05769)
[7] = tested on: RAW264.7; experiment: Inhibition of LPS-induced COX2 expression in mouse RAW264.7 cells at 0.75 to 1.5 uM treated 15 mins before LPS challenge measured after 18 hrs by Western blotting; type: functional, cell-based
Procedure, shortened: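 RAW 264.7 cells (5 × 10⁵) were plated for 24 h, then pretreated with compound for 15 min before LPS stimulation for 18 h. Cells were lysed in lysis buffer and COX-2 protein was detected by Western immunoblot.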

Prostaglandin G/H synthase 2 (Mus musculus), sequence (Q05769 whole entry, looked up): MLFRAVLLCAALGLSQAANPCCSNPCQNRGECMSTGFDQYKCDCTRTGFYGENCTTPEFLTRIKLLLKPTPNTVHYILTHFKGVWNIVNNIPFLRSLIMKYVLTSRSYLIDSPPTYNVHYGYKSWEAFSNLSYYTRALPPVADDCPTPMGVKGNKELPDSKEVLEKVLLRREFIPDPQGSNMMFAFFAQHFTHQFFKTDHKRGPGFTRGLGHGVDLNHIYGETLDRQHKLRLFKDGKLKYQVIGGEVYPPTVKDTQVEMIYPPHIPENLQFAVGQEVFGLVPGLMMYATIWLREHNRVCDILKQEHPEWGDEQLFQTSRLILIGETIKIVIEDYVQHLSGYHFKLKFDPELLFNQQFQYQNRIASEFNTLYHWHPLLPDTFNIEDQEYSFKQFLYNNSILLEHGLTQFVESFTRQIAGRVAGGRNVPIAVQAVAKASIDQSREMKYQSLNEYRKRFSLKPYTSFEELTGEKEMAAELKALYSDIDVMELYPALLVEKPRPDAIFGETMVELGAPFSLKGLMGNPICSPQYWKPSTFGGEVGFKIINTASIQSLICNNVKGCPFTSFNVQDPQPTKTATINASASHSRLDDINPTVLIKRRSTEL
Prostaglandin G/H synthase 1 (Mus musculus), sequence (P22437 whole entry, looked up): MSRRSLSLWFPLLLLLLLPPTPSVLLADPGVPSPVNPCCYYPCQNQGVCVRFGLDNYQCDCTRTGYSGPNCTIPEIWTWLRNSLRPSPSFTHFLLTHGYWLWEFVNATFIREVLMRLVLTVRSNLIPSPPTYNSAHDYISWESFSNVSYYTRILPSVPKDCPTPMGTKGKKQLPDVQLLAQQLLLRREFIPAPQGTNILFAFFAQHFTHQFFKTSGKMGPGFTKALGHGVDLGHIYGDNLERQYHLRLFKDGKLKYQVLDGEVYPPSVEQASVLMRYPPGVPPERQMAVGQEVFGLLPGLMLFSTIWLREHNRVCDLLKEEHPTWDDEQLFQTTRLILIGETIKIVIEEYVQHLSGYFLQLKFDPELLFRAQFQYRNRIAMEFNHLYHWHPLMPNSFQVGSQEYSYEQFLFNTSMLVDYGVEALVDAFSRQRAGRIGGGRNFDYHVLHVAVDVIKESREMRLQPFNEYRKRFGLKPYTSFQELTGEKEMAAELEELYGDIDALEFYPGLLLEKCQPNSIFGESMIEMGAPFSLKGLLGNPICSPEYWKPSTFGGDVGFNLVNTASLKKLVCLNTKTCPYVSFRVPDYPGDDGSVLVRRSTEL

Cc1ccc(-c2cc(C(F)(F)F)nn2-c2ccc(S(N)(=O)=O)cc2)cc1 [CELECOXIB]
IC50 [1]: 40.8 µM
IC50 [2]: 0.1 µM
IC50 [3]: 85.6 µM
IC50 [4]: 95.5 µM

O=C(NS(=O)(=O)c1ccccc1)c1ccccn1
IC50 [5]: > 50 µM
IC50 [1]: 10.6 µM
IC50 [2]: 4.5 µM
IC50 [6]: 8.8 µM
IC50 [3]: 14.2 µM
IC50 [4]: 9.9 µM

O=C(NS(=O)(=O)c1ccccc1)c1cncc(C(=O)NS(=O)(=O)c2ccccc2)c1
IC50 [5]: 36.9 µM
IC50 [1]: 10.6 µM
IC50 [2]: 2.6 µM
IC50 [6]: 7.9 µM
IC50 [3]: 11.3 µM
IC50 [4]: 9.2 µM

Cc1ccc(S(=O)(=O)NC(=O)c2cncc(C(=O)NS(=O)(=O)c3ccc(C)cc3)c2)cc1
IC50 [5]: > 50 µM
IC50 [1]: 10.8 µM
IC50 [2]: 2.2 µM
IC50 [6]: 8.5 µM
IC50 [3]: 9.2 µM
IC50 [4]: 10 µM

O=C(NS(=O)(=O)c1ccc(F)cc1)c1cccnc1
IC50 [5]: > 50 µM
IC50 [1]: 10.6 µM
IC50 [2]: 8.6 µM
IC50 [6]: 11.7 µM
IC50 [3]: 13.8 µM
IC50 [4]: 9 µM

Cc1ccc(S(=O)(=O)NC(=O)c2ccccn2)cc1
IC50 [5]: > 50 µM
IC50 [1]: 11.8 µM
IC50 [2]: 5.9 µM
IC50 [6]: 8 µM
IC50 [3]: 16.7 µM
IC50 [4]: 12.1 µM

O=C(NS(=O)(=O)c1ccc(Cl)cc1)c1ccncc1
IC50 [5]: 41.2 µM
IC50 [1]: 10.1 µM
IC50 [2]: 8.9 µM
IC50 [6]: 12.6 µM
IC50 [3]: 12.4 µM
IC50 [4]: 7.9 µM

O=C(NS(=O)(=O)c1ccc(F)cc1)c1ccccn1
IC50 [5]: 43.8 µM
IC50 [1]: 11 µM
IC50 [2]: 3.3 µM
IC50 [6]: 6.3 µM
IC50 [3]: 10.9 µM
IC50 [4]: 8.5 µM

Cc1ccc(S(=O)(=O)NC(=O)c2ccncc2)cc1
IC50 [5]: > 50 µM
IC50 [1]: 14.1 µM
IC50 [2]: 9.8 µM
IC50 [6]: 19.4 µM
IC50 [3]: 16.2 µM
IC50 [4]: 20.2 µM

O=C(NS(=O)(=O)c1ccc(Cl)cc1)c1ccccn1
IC50 [5]: 39.7 µM
IC50 [1]: 9.8 µM
IC50 [2]: 2.8 µM
IC50 [6]: 6 µM
IC50 [3]: 9.4 µM
IC50 [4]: 8.1 µM

Cc1ccc(S(=O)(=O)NC(=O)c2cccc(C(=O)NS(=O)(=O)c3ccc(C)cc3)n2)cc1
IC50 [5]: 39.8 µM
IC50 [1]: 6.2 µM
IC50 [2]: 2.1 µM
IC50 [6]: 5.6 µM
IC50 [3]: 12.2 µM
IC50 [4]: 4.2 µM

O=C(NS(=O)(=O)c1ccc(Br)cc1)c1ccncc1
IC50 [5]: 38 µM
IC50 [1]: 8.7 µM
IC50 [2]: 5.5 µM
IC50 [6]: 7.8 µM
IC50 [3]: 8.8 µM
IC50 [4]: 6.3 µM

O=C(NS(=O)(=O)c1ccc(Cl)cc1)c1cccc(C(=O)NS(=O)(=O)c2ccc(Cl)cc2)n1
IC50 [5]: 41.5 µM
IC50 [1]: 4.2 µM
IC50 [2]: 0.87 µM
IC50 [6]: 1.9 µM
IC50 [3]: 6.2 µM
IC50 [4]: 3.8 µM

O=C(NS(=O)(=O)c1ccc(Br)cc1)c1cccc(C(=O)NS(=O)(=O)c2ccc(Br)cc2)n1
IC50 [5]: 35.6 µM
IC50 [1]: 1.8 µM
IC50 [2]: 0.15 µM
inhibition [7]: Active
IC50 [6]: 0.8 µM
IC50 [3]: 2.8 µM
IC50 [4]: 1.2 µM

O=C(NS(=O)(=O)c1ccc(Cl)cc1)c1cccnc1
IC50 [5]: 35.8 µM
IC50 [1]: 10.1 µM
IC50 [2]: 3.2 µM
IC50 [6]: 6.6 µM
IC50 [3]: 11.9 µM
IC50 [4]: 8.6 µM

Cc1ccc(S(=O)(=O)NC(=O)c2cccnc2)cc1
IC50 [5]: > 50 µM
IC50 [1]: 15.5 µM
IC50 [2]: 8.8 µM
IC50 [6]: 18.2 µM
IC50 [3]: 18.5 µM
IC50 [4]: 12.3 µM

O=C(NS(=O)(=O)c1ccc(Br)cc1)c1ccccn1
IC50 [5]: > 50 µM
IC50 [1]: 6.8 µM
IC50 [2]: 1.9 µM
IC50 [6]: 3.6 µM
IC50 [3]: 8.5 µM
IC50 [4]: 5 µM

O=C(NS(=O)(=O)c1ccc(F)cc1)c1ccncc1
IC50 [5]: > 50 µM
IC50 [1]: 13.9 µM
IC50 [2]: 9.2 µM
IC50 [6]: 12.1 µM
IC50 [3]: 13.8 µM
IC50 [4]: 12.4 µM

O=C(NS(=O)(=O)c1ccc(Br)cc1)c1cccnc1
IC50 [5]: 40.5 µM
IC50 [1]: 8.3 µM
IC50 [2]: 2.8 µM
IC50 [6]: 4.9 µM
IC50 [3]: 9.7 µM
IC50 [4]: 6.7 µM

O=C(NS(=O)(=O)c1ccc(F)cc1)c1cccc(C(=O)NS(=O)(=O)c2ccc(F)cc2)n1
IC50 [5]: 40.3 µM
IC50 [1]: 4.6 µM
IC50 [2]: 1.1 µM
IC50 [6]: 2.6 µM
IC50 [3]: 10 µM
IC50 [4]: 3.7 µM

O=C(NS(=O)(=O)c1ccccc1)c1cccc(C(=O)NS(=O)(=O)c2ccccc2)n1
IC50 [5]: 35.8 µM
IC50 [1]: 9.3 µM
IC50 [2]: 1.6 µM
IC50 [6]: 3.7 µM
IC50 [3]: 10.7 µM
IC50 [4]: 5.3 µM

O=C(NS(=O)(=O)c1ccc(Br)cc1)c1cncc(C(=O)NS(=O)(=O)c2ccc(Br)cc2)c1
IC50 [5]: 42.5 µM
IC50 [1]: 4.1 µM
IC50 [2]: 1.2 µM
IC50 [6]: 2.8 µM
IC50 [3]: 7.2 µM
IC50 [4]: 3.3 µM

O=C(NS(=O)(=O)c1ccc(F)cc1)c1cncc(C(=O)NS(=O)(=O)c2ccc(F)cc2)c1
IC50 [5]: 40.2 µM
IC50 [1]: 7.9 µM
IC50 [2]: 1.9 µM
IC50 [6]: 5.6 µM
IC50 [3]: 8.8 µM
IC50 [4]: 6.2 µM

O=C(NS(=O)(=O)c1ccccc1)c1cccnc1
IC50 [5]: > 50 µM
IC50 [1]: 11.5 µM
IC50 [2]: 9.5 µM
IC50 [6]: 15.8 µM
IC50 [3]: 14.5 µM
IC50 [4]: 10.4 µM
